Our source for the IC50 values is ChEMBL document CHEMBL1135865, “Novel guanidine-based inhibitors of inosine monophosphate dehydrogenase” (Bioorg Med Chem Lett, 2002).

As usually defined, the IC50 is the concentration that gives 50% inhibition. A high value points to a need for much substance.

The first assay addresses T1, Inosine-5'-monophosphate dehydrogenase 2 (Homo sapiens, UniProt P12268). Description: The compound was tested for it's in vitro inhibitor potency against inosine monophosphate dehydrogenase II (IMPDH II). In short, it runs like this: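 Human type II IMPDH purified from E. coli expressing the gene; 40 nM enzyme, 400 µM IMP, 2 mM DTT in 0.1 M Tris, 0.1 M KCl, 3 mM EDTA pH 8.0; final DMSO 2.5%. Started with NAD (final 400 µM); after 2 h at 25 °C, NADH read at 340 nm. IC50 for 50% inhibition of NADH accumulation from 4-parameter logistic fit.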
On to `COc1cc(N/C(=N/C#N)Nc2cccc(CNC(=O)OCC3CCOC3)c2)ccc1-c1cnco1` (stereo not drawn), for which the IC50 is 0.11 µM.

`COc1cc(N=C(N)Nc2cccc(C)c2)ccc1-c1cnco1`: the IC50 is over 3 µM.

In a further assay the target is T1, Inosine-5'-monophosphate dehydrogenase 2. Description: In vitro inhibition of Inosine-5'-monophosphate dehydrogenase 2. In short, it runs like this: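 Human type II IMPDH purified from E. coli expressing the gene; 40 nM enzyme, 400 µM IMP, 2 mM DTT in 0.1 M Tris, 0.1 M KCl, 3 mM EDTA pH 8.0; final DMSO 2.5%. Started with NAD (final 400 µM); after 2 h at 25 °C, NADH read at 340 nm.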
Take `COc1cc(NC(=NC#N)Nc2ccccc2C)ccc1-c1cnco1`: the half-inhibitory concentration (IC50) was determined as 2.2 µM.

As for `COc1cc(NC(=NC#N)Nc2ccccc2)ccc1-c1cnco1`, the IC50 was found to be 0.25 µM.

As to `COc1cc(NC(=NC#N)Nc2cccc(C)c2)ccc1-c1cnco1`, the half-maximal inhibitory concentration (IC50) came to 0.24 µM.

With `CCOC(=O)N=C(Nc1cccc(C)c1)Nc1ccc(-c2cnco2)c(OC)c1`, it took 0.74 µM to reach half-maximal inhibition (IC50).

`CCCCNC(=O)c1cccc(NC(=NC#N)Nc2ccc(-c3cnco3)c(OC)c2)c1`: it took 0.13 µM to reach half-maximal inhibition (IC50). Compared with the last molecule, the IC50 is about 5.7-fold lower.

In turn, `COc1cc(NC(=NC#N)Nc2cccc(CNC(=O)O[C@H]3CCOC3)c2)ccc1-c1cnco1` yielded a half-inhibitory concentration (IC50) of 0.34 µM. This IC50 lies about 2.6-fold higher than the previous one.

Molecule `CON/C(=N\c1ccc(-c2cnco2)c(OC)c1)Nc1cccc(C)c1` displayed an IC50 of 0.66 µM. Compared with the last molecule, the IC50 is about 1.9-fold higher.

`COc1cc(NC(=NC#N)Nc2cccc(OCCOc3ccccc3)c2)ccc1-c1cnco1` came in with a half-inhibitory concentration (IC50) of 0.38 µM.

Regarding `COc1cc(N/C(=N/c2cccc(CO)c2)NC#N)ccc1-c1cnco1`, half-maximal inhibition (IC50) required 0.28 µM.

`COc1cc(N/C(=N/C#N)Nc2ccc(C)cc2)ccc1-c1cnco1` yielded an IC50 of 1.5 µM.

Molecule `COc1cc(N/C(=N/c2cccnc2)NC#N)ccc1-c1cnco1` showed an IC50 of 0.32 µM.

In turn, `COc1cc(NC(=NC#N)Nc2cccc(CNC(=O)NCC3CCCO3)c2)ccc1-c1cnco1` (stereo not drawn) had a half-inhibitory concentration (IC50) of 0.18 µM.

The molecule `COc1cc(NC(=O)Nc2cccc(C)c2)ccc1-c1cnco1` yielded an IC50 of 0.019 µM. Compared with the last molecule, the IC50 is about 9.5-fold lower.

For `COc1cc(NC(=NC#N)Nc2ccccn2)ccc1-c1cnco1`, the half-inhibitory concentration (IC50) was 0.34 µM.

As to `CN/C(=N\c1ccc(-c2cnco2)c(OC)c1)Nc1cccc(C)c1`, the half-inhibitory concentration (IC50) is over 3 µM.

The molecule `COc1cc(N=C(NC(C)=O)Nc2cccc(C)c2)ccc1-c1cnco1` gave an IC50 of over 1 µM.

For the molecule `COc1cc(NC(=NC#N)NCc2cccc(C)c2)ccc1-c1cnco1`, inhibition was half-maximal at 1.1 µM (IC50).

The molecule `COc1cc(NC(=N)NC#N)ccc1-c1cnco1` registered an IC50 of 0.33 µM.

`COc1cc(N=C(N)NC(=O)c2ccccc2)ccc1-c1cnco1`: 0.8 µM corresponded to half-maximal inhibition (IC50).

Molecule `COc1cc(N/C(=N/c2cccc(C/N=C(\NC#N)Oc3ccccc3)c2)NC#N)ccc1-c1cnco1` yielded a 50% inhibitory concentration (IC50) of 0.016 µM.

In another assay the test system is CCRF-CEM. Description: Inhibitory concentration against human T-lymphoblast CEM cell line (ATCC) by CEM proliferation assay. Type of assay: functional, cell-based. In outline: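 CEM human T-lymphoblasts in RPMI 1640 with 10% heat-inactivated FBS plus penicillin/streptomycin, seeded 3000 cells/well with 0.5% DMSO. Compounds tested in triplicate from 10 uM top final concentration, 3-fold serial dilutions. Cells held 72 h in 5% CO2 humidified atmosphere. Viability measured by Alamar Blue (10% v/v, final 5 h), fluorescence at 530/590 nm.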
In turn, `COc1cc(N/C(=N/c2cccc(C/N=C(\NC#N)Oc3ccccc3)c2)NC#N)ccc1-c1cnco1` registered an IC50 of 0.41 µM.
